Measurements as given in ChEMBL document CHEMBL1811845, “Modulation of GABAA-receptors by honokiol and derivatives: subtype selectivity and structure-activity relationship” (J Med Chem, 2011).

How the values were obtained:
[1] = biological target: T1, GABA-A receptor; GABA-A site (alpha1/beta2 interface) (Homo sapiens, UniProt P14867+P47870); assay: Modulation of GABA Aalpha1beta2 receptor expressed in Xenopus laevis oocytes assessed as potentiation of GABA-induced chloride current at holding potential -70 mV by two-microelectrode voltage clamp technique; type: cell-based, Oocyte
T1 sequence (P14867 whole entry): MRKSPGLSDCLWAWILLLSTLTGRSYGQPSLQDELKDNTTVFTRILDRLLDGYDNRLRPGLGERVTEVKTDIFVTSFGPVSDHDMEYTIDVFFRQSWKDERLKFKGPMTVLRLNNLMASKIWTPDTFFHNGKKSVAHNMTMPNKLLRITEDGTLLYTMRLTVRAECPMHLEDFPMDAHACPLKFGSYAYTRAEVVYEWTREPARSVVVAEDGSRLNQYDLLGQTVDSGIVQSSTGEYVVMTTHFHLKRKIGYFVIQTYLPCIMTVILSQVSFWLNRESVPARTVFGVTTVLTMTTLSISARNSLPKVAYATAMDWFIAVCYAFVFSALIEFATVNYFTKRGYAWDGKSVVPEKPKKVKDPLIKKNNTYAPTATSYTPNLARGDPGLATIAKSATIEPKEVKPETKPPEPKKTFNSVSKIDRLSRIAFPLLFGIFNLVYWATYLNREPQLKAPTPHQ
T1 sequence (P47870 whole entry): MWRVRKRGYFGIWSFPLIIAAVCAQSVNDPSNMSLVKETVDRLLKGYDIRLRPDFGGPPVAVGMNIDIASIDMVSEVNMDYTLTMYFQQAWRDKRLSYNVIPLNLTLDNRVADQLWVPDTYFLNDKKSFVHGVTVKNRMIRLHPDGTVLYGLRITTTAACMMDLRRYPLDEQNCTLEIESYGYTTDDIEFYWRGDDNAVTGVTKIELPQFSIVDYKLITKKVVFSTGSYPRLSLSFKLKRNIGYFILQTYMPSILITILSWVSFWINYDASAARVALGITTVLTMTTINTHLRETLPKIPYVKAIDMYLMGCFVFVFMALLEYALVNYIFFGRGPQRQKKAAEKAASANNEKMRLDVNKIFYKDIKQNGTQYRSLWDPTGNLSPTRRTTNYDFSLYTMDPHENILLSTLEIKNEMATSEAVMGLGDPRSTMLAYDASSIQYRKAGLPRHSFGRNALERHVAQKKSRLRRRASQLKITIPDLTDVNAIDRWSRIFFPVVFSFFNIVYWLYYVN
How it was run: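 Stage V–VI Xenopus oocytes, defolliculated with 2 mg/mL collagenase, injected with α(1, 2, 3 or 5) and β2 cRNAs mixed 1:1, then kept at 18 °C in ND96 (pH 7.4). Enhancement = I(GABA+compound)/IGABA − 1. Curves were Hill-fitted for EC50. Bath DMSO was at most 0.3%, matched in controls.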

[2] = biological target: GABA-A receptor alpha-1/beta-3 (Homo sapiens) (UniProt P14867+P28472); assay: Modulation of GABA Aalpha1beta3 receptor expressed in Xenopus laevis oocytes assessed as potentiation of GABA-induced chloride current at holding potential -70 mV by two-microelectrode voltage clamp technique relative to GABA; type: cell-based; conditions: Oocyte
How it was run: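 α1β3 receptors were expressed in defolliculated stage V–VI Xenopus oocytes and kept at 18 °C in ND96, pH 7.4. Potentiation was computed as (I(GABA+compound)/IGABA)−1, and EC50 and Hill coefficient came from nonlinear fits. Matched DMSO was ≤0.3%.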

[3] = biological target: GABA-A receptor; GABA-A site (alpha1/beta2 interface) (Homo sapiens) (UniProt P14867+P47870); assay: Modulation of GABA Aalpha1beta2 receptor expressed in Xenopus laevis oocytes assessed as potentiation of GABA-induced chloride current at holding potential -70 mV at 30 uM by two-microelectrode voltage clamp technique relative to GABA; type: cell-based; conditions: Oocyte
How it was run: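 Single-concentration screen at 30 μM on α1β2 receptors (cRNA 1:1) in Xenopus oocytes. Enhancement was (I(GABA+compound)/IGABA)−1. DMSO was matched in control and test solutions, maximum 0.3% in the bath.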

[4] = Octanol-water partition coefficient, log P of the compound; type: physicochemical; conditions: read-out: logP
Oocyte = assay: Modulation of GABA alpha1beta2gamma2s receptor expressed in Xenopus laevis oocytes assessed as potentiation of GABA-induced chloride current at holding potential -70 mV by two-microelectrode voltage clamp technique relative to GABA; type: cell-based
How it was run: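 Oocytes were injected with α1, β2 and γ2s cRNAs mixed 1:1:10 and stored at 18 °C in ND96 (pH 7.4). GABA was applied at a concentration giving 3–7% of maximal current, determined for each oocyte. Enhancement was taken as (I(GABA+compound)/IGABA) − 1. Concentration–response data were fitted to a Hill equation. Control solutions carried equal DMSO, at most 0.3%.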

[5] = biological target: T2, Gamma-aminobutyric acid receptor subunit alpha-1/ beta-1 (Homo sapiens, UniProt P14867+P18505); assay: Modulation of GABA Aalpha1beta1 receptor expressed in Xenopus laevis oocytes assessed as potentiation of GABA-induced chloride current at holding potential -70 mV by two-microelectrode voltage clamp technique; type: cell-based, Oocyte
T2 sequence (P14867 whole entry): T1 sequence (P14867 whole entry)
T2 sequence (P18505 whole entry): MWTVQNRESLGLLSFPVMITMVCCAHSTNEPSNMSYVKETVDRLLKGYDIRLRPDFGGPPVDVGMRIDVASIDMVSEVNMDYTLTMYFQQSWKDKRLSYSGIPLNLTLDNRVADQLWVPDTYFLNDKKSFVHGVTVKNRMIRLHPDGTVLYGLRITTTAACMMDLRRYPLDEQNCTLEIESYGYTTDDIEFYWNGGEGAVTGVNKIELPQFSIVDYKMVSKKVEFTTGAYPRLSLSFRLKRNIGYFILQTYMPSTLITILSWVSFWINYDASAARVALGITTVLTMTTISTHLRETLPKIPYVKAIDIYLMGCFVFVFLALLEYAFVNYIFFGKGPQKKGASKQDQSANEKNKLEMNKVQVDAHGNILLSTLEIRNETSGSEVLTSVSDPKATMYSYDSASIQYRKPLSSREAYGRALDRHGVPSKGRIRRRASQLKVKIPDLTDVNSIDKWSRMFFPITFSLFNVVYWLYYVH
How it was run: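 Stage V–VI Xenopus oocytes were injected with subunit cRNAs, with α1 and β1 mixed 3:1 for α1β1, and kept at +18 °C in modified ND96 at pH 7.4. Two-electrode voltage clamp was run at -70 mV and ambient temperature. Test GABA gave 3–7% of maximal current, set for each oocyte. Enhancement was (I(GABA+compound)/IGABA) − 1. EC50 came from a Hill fit. DMSO (max 0.3%) was matched in controls.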

## C=CCc1ccc(O)c(-c2ccc(O)c(CC=C)c2)c1 [HONOKIOL]
[1]
  EC50: 39.3 µM
[2]
  Smax: 878%
[3]
  Activity: 376%
[4]
  logP: 5.16
Oocyte
  Smax: 1320%
[5]
  EC50: 57 µM
